According to ChEMBL document CHEMBL4613294, “Inhibition of Nonessential Bacterial Targets: Discovery of a Novel Serine O-Acetyltransferase Inhibitor” (ACS Med Chem Lett, 2020):
Values after ≈ are worked out from the molar mass of the structure shown. Active and inactive are the calls of the source. No cut-off for these calls is given here.

Experiments:
[1] = system: Salmonella enterica subsp. enterica serovar Typhimurium; test: Inhibition of Salmonella typhimurium Serine acetyltransferase expressed in Escherichia coli Tuner(TM) BL21(DE3) cells at 100 uM using acetylCo-A and L-serine as substrate measured every 27 secs for 5 mins by DNTB reagent-based UV-Visible spectrophotometric method relative to control
How it was run: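 Recombinant StSAT activity followed indirectly with Ellman's reagent: CoASH released from acetyl-CoA plus L-Ser gives TNB, read by absorbance at pH above 7 (ε 14 000 M–1 cm–1) in 96-well format. Compounds at 100 μM, kinetic reads at 27 s intervals, % inhibition taken at 180 s endpoint. Hits at ≥40% retested at 100 μM.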

[2] = Inhibition of Salmonella typhimurium Serine acetyltransferase expressed in Escherichia coli Tuner(TM) BL21(DE3) cells using acetylCo-A and L-serine as substrate measured every 27 secs for 5 mins by DNTB reagent-based UV-Visible spectrophotometric method; design: species or system Salmonella enterica subsp. enterica serovar Typhimurium
Escherichia coli [3] = test: Antibacterial activity against Escherichia coli ATCC 25922 incubated in MHB medium for 16 to 24 hrs by CLSI-based broth microdilution assay; type: functional
Escherichia coli [4] = test: Antibacterial activity against Escherichia coli ATCC 25922 incubated in LB 20% minimal medium lacking cysteine for 16 to 24 hrs by CLSI-based broth microdilution assay; type: functional
Staphylococcus aureus = test: Antibacterial activity against methicillin-resistant Staphylococcus aureus ATCC 33591 after 12 hrs by resazurin dye based assay; type: functional; settings: ATCC 33591, 12 h
[5] = system: Salmonella enterica subsp. enterica serovar Typhimurium; test: Inhibition of Salmonella typhimurium Serine acetyltransferase expressed in Escherichia coli Tuner(TM) BL21(DE3) cells at 50 to 200 uM using acetylCo-A and L-serine as substrate measured every 27 secs for 5 mins by DNTB reagent-based UV-Visible spectrophotometric method
[6] = Solubility of compound at 200 uM; type: physicochemical

Structure (SMILES) | IC50 [2] [µM] | MIC (Escherichia coli [3]) [µg/mL] | MIC (Escherichia coli [4]) [µg/mL] | solubility [6] | inhibition [1] [%] | MIC (Staphylococcus aureus) [µg/mL] | inhibition [5]
CC1(C)CCC[C@]2(C)C1CC[C@]1(O)[C@H](O)C3=C(CO)C(=O)OC3=C[C@H]12 (some centres not stated) |  |  |  |  |  | 25 (≈ 71.7 µM) | 
CC1=C2[C@@H](OC1=O)C(=O)[C@@H]1[C@@](O)(CCC3C(C)(C)CCC[C@]31C)[C@H]2O (some centres not stated) |  |  |  |  |  | 12.5 (≈ 35.9 µM) | 
COc1ccc(-c2cc(C(=O)NCc3ccccc3)n[nH]2)cc1S(N)(=O)=O | 52.8 | > 128 | > 128 |  | 79 |  | 
COc1cc(NC(=O)c2cc(-c3ccc(OC)c(S(N)(=O)=O)c3)[nH]n2)cc(OC)c1 |  | > 128 | > 128 | Insoluble | 52 |  | Active
COc1cccc(NC(=O)c2cc(-c3ccc(OC)c(S(N)(=O)=O)c3)[nH]n2)c1 | 13.6 | > 128 | > 128 |  | 75 |  | 

Second part, led by results:

IC50 [2] [µM] | MIC (Escherichia coli [3]) [µg/mL] | MIC (Escherichia coli [4]) [µg/mL] | solubility [6] | Structure (SMILES) | inhibition [1] [%] | MIC (Staphylococcus aureus) [µg/mL] | inhibition [5]
84.1 | > 128 | > 128 |  | C=CCSc1nc2c(c(=O)[nH]1)C(c1ccc(OCC(N)=O)cc1)CC(=O)N2 (configuration not stated) | 57 |  | 
47.8 | > 128 | > 128 |  | Cc1snnc1C(=O)Nc1ncc([N+](=O)[O-])s1 | 72 |  | 
48.6 | > 128 | 64 (≈ 249 µM) |  | O=C(Nc1ncc([N+](=O)[O-])s1)c1csnn1 | 68 |  | 
